Assay outcomes (PubChem)
Shown are actives, neighbours in structure and some others; about 1.8% of the full set was active somewhere.
hiPSC survival – enhancers of human iPSC single-cell survival; hiPSC single-cell survival, ATPlite luminescence; 100% = ROCK inhibitor wells, 0% = DMSO; survival enhancement, % at 20 µM; 360,000 tested, 0.044% active; in the data active = survival enhancement above about 18%;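 note: cells exposed to compounds for 16 hours before the ATP read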
SKN-1 block – C. elegans SKN-1 inhibition; C. elegans VP596 Pgst-4::GFP/RFP ratio, acrylamide-induced, 24 h; inhibition, % at 21.8 µM; 360,000 tested, 0.49% active; AID 624304;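 active = interference check ratio from 0.5 to 1.5 plus GFP to RFP signal ratio inhibition reaching or exceeding a fixed threshold, cut at about 30% in these data, passing the limit was not always enough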
eLon inh – inhibitors of E. coli Lon protease | P0A9M0 | AID 602123 | inhibition, % at 7.94 µM | purified E. coli Lon protease, fluorescence polarization | 360,000 tested, 0.42% active; in the data active = inhibition above about 13%, passing the limit was not always enough;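 note: 0% = enzyme with probe and DMSO and 100% = no enzyme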
MT1-MMP act inh – blocks activation of human MT1-MMP | HT1080 RFP-PRO-GFP cells, GFP/RFP ratio fluorescence, overnight; percent of plate control window, DMSO zero | GFP/RFP ratio change, % at 20 µM | 360,000 tested, 0.061% active | P50281;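 active = GFP/RFP ratio change of at least 30% with cell ATP level not reduced by more than half and red fluorescence within 50% of control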
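Assay system: HT1080 cells carrying an RFP-PRO-GFP reporter | Dosing: Single dose of 20 µM compound, 1% DMSO final | Incubation: Cells overnight before dosing, compound overnight, 37 °C, 5% CO2 | Evaluation: GFP/RFP fluorescence ratio | Control set: DMSO and RFP-L50D-GFP cell wells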
TbMetRS inhib – blocks T. brucei methionyl-tRNA synthetase activity | inhibition, % at 11.9 µM | purified T. brucei MetRS, ATP depletion, Kinase-Glo luminescence | 360,000 tested, 0.4% active;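 active = inhibition above a per-plate cutoff of the control wells' mean inhibition plus 3 SD, cut at about 5.5% in these data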;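 note: 0% = DMSO wells median and 100% = median of wells with control inhibitor compound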
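technique = Kinase-Glo luminescence, ATP depletion format | system = purified MetRS (methionyl-tRNA synthetase) enzyme from Trypanosoma brucei | timing = 15 min preincubation, 2 h reaction, all 25 °C | evaluation = percent inhibition versus plate control medians | dosing = single dose, 11.9 µM final nominal, 0.9% final DMSO | also added = substrates ATP, L-methionine and bulk Escherichia coli tRNA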
PREPL inh – inhibitors of human prolyl oligopeptidase-like enzyme PREPL | recombinant PREPL, fluorescence polarization activity-based probe | Q4J6C6 | AID 2751 | inhibition, % at 5.96 µM | 320,000 tested, 0.68% active; in the data active = inhibition above about 43%;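 note: 0% = enzyme with DMSO and 100% = wells lacking enzyme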
Active calls of the source: *; · = not tested or not shown.

SMILES	hiPSC survival	SKN-1 block	eLon inh	MT1-MMP act inh	TbMetRS inhib	PREPL inh
O=C(Nc1ccc(Cl)cn1)c1ccccc1F	-2	59*	3	4	0	-5
COc1cccc(CNc2nc3cc(-c4cscc4C)sc3c(=O)n2C)c1	-4	7	9	6	0	·
CC(Oc1ccc(Br)cc1)C(=O)O/N=C(\N)c1ccncc1 (centres undefined)	0	54*	-1	14	0	11
C=C1C(=O)OC2C1CCC(C)=C1C(=O)C3OC3(C)C12 (centres undefined)	27*	-3	-5	-6	-2	·
CCOc1cc(CNc2ccc(N(C)C)cc2)cc(Br)c1OCC(=O)NC(C)(C)C	1	-17	1	-1	0	14
COc1cccc(NC(=O)C2(C)CCN2C(=O)CC2CCCC2)c1 (centres undefined)	-2	4	-8	2	0	·
COc1ccc(OC)c(NC(=O)C(CC(C)C)NC(=O)C2CCCCC2)c1 (centres undefined)	24*	-17	-8	3	-1	17
CNC(=O)COC(=O)c1ccc(Cl)c(S(=O)(=O)N2CCCC2)c1	0	11	-1	2	-1	-4
NC(=O)C(CC(=O)O)NC(=O)[C@@H]1CCCNc2c(I)cc([N+](=O)[O-])cc2C(=O)N[C@@H](CO)C(=O)N[C@@H](Cc2ccc(O)cc2)C(=O)N1 (some centres undefined)	0	-4	8	2	41*	-5
CCCCn1c(C23CC4CC(CC(C4)C2)C3)n[nH]c1=S	0	-2	5	2	-1	14
Cc1cc(C)n2nc(SCC(=O)N(CCC#N)c3ccc(F)cc3)nc2n1	3	-5	2	9	-1	12
O=C(Nc1ccc2c(c1)CN(Cc1ccco1)CC2)C1CCCO1 (centres undefined)	0	37*	-2	-6	0	13
CC(C)(C)N1C(=O)Cc2c1nc(N)c1c(N)nc(N3CCCCC3CO)c(C#N)c21 (centres undefined)	-2	-3	50*	-9	0	39
COc1ccc2nc(C)cc(N/N=C/c3ccccc3)c2c1	-1	11	-1	1	0	19
CCOC(=O)c1cnc(-n2cc(C)cn2)nc1NCc1ccc2c(c1)OCO2	2	14	-5	-9	0	58*
CCOc1ccc2nc(N(CCN(C)C)C(=O)c3cc4ccccc4cc3OC)sc2c1	0	38*	8	-4	-1	-42
CCCNC(=O)COC(=O)C1CCN(S(=O)(=O)c2ccc3c(c2)OCCO3)CC1	0	45*	-8	0	0	17
CCn1c(N2CCC(Cc3ccccc3)CC2)nc2c1c(=O)[nH]c(=O)n2C	1	-5	-2	0	-1	57*
O=C(N/N=C/c1ccc(O)c(O)c1O)/C(=C/c1ccc([N+](=O)[O-])cc1)NC(=O)c1ccccc1	3	6	27*	5	12*	12
Cc1ccc(S(=O)(=O)NCC(=O)OCC(=O)NCc2ccc3c(c2)OCO3)cc1	0	-4	0	0	0	·
COc1ccc(NC(=O)CN(C)C(=O)CCCc2c[nH]c3ccccc23)cc1	0	-2	-5	-2	0	14
O=c1cc(-c2ccccc2Cl)c2c([nH]1)CCC2	-2	67*	2	-6	0	-6
CCN(CC(=O)NCc1ccc(Cl)cc1)C(=O)NCc1ccc(Cl)cc1	0	3	-9	2	0	-12
CCOc1ccccc1-c1c2cc(O)c(=O)cc-2oc2cc(O)c(O)cc12	-3	52	176*	-27	0	·
CC(=O)N1CCN(C(=O)c2ccc(-c3cccc(C(F)(F)F)c3)o2)CC1	0	30	8	1	0	1
SMILES	hiPSC survival	SKN-1 block	eLon inh	MT1-MMP act inh	TbMetRS inhib	PREPL inh
COc1cc(/C=C2/SC(=S)N(Cc3ccccc3)C2=O)cc(Cl)c1O	0	36*	-108	9	-1	-79
CC(C)NC(=O)CN(C)S(=O)(=O)c1ccc(F)cc1	0	36*	2	-2	-1	4
CN(C)c1cccc(O)c1	4	47*	3	6	0	-2
Cc1cc(C(=O)OCC(=O)Nc2cc(C(F)(F)F)ccc2N2CCOCC2)c(C)o1	-3	14	5	-15	0	0
COCCn1c(SCC(=O)NNC(=O)c2ccccc2)nc2ccccc21	3	20	2	0	0	2
C#Cc1cccc(-n2nnc(C(=O)OC)c2-c2ccccc2)c1	0	38*	-4	0	0	11
O=C(NCC1CC1(Cl)Cl)Nc1ccc(Cl)c(Cl)c1 (centres undefined)	0	56*	3	-2	1	-18
COc1ccc(-c2c[n+](CC(=O)c3ccccc3)c3n2CCCCC3)cc1	0	-8	1	-2	0	22
CCOC(=O)N1CCN(c2ncc(C(F)(F)F)cc2Cl)CC1	0	0	3	-2	-1	12
O=C(/C=C/Nc1ccc(Br)cc1F)c1ccco1	-2	76*	-1	-7	0	10
CCN(CC)S(=O)(=O)c1cccc(-c2nnc(SCc3nc4ccccc4s3)o2)c1	-2	7	-7	-4	0	5
CCCCCCn1c(N2CCC(C(N)=O)CC2)nc2c1c(=O)n(C)c(=O)n2C	-4	45*	-4	0	-1	13
CCn1cc(CN2CCCC(CNS(=O)(=O)c3cccc4cccnc34)C2)cn1 (centres undefined)	0	-5	1	-1	0	8
Cc1ccc(C)c(NC(=O)c2sc(Cl)nc2-c2ccccc2)c1	-3	48*	3	0	1	-10
CCN1C(=O)/C(=C2\C=Cc3cc(C)ccc3N2CC)OC1=S	1	35*	-12	-2	-1	7
CNC(=O)c1c(NC(=O)c2ccc(S(=O)(=O)N3CCCC3)cc2)sc2c1CCN(C(C)C)C2	·	·	·	·	·	44*
Cc1ccc(NC2=Nc3ccccc3N3C2=Nc2c(c(C)nn2-c2ccccc2)C3c2ccc(O)c(O)c2)cc1 (centres undefined)	-1	36*	-7	-4	0	·
CN(Cc1ccccc1)C(=O)CN1CCN(S(=O)(=O)c2ccccc2F)CC1	26*	13	9	3	0	·
NC(CCc1ccccc1)c1csc(Nc2nncc3ccccc23)n1 (centres undefined)	-1	-21	-2	0	0	·
COc1ccc([N+](=O)[O-])cc1N(CC(O)CN(C)C)S(=O)(=O)c1ccccc1 (centres undefined)	0	6	-3	1	0	-8
CCCn1c(N)c(C(c2ccc(OC)cc2)N2CCN(c3ccccc3)CC2)c(=O)[nH]c1=O (centres undefined)	0	38*	1	-1	0	-5
CC/C(=C\c1ccc(N(C)C)cc1)c1ccncc1	-1	67*	1	-7	0	·
CN(Cc1ccccc1)C(=O)c1ccc2nc([C@H]3C[C@H](O)[C@@H](CO)O3)[nH]c2c1	-2	18	-1	2	0	·
COC(=O)[C@H](Cc1ccccc1)NC(=O)N(C)Cc1ccccc1	0	2	-4	-2	0	19
